MIC data for two molecules are collected here from ChEMBL document CHEMBL5247575 (J Med Chem, 2018).

The MIC is the lowest concentration found to suppress growth.

Common to all, as to format: functional
Assay [1] deals with Escherichia coli. As to the kind of experiment: Antibacterial activity against Escherichia coli DH10B transfected with pBC SK (-) KPC-3 by broth microdilution method.
The test system of assay [2] is Escherichia coli. As to the kind of experiment: Antibacterial activity against Escherichia coli DH10B transfected with pBC SK (-) PDC-3 by broth microdilution method.
The test system of assay [3] is Pseudomonas aeruginosa. As to the kind of experiment: Antibacterial activity against Pseudomonas aeruginosa 839 by broth microdilution method.
Assay [4] concerns Escherichia coli. As to the kind of experiment: Synergistic antibacterial activity against Escherichia coli DH10B assessed as cefepime MIC at 4 ug/ml by broth microdilution method. Conditions: dose 4 µg/ml. (Broth dilution looks for growth in wells or tubes with falling amounts of substance.)
The test system of assay [5] is Escherichia coli. Nature of the assay: Synergistic antibacterial activity against Escherichia coli DH10B transfected with pBR322-catI-KPC-2 assessed as cefepime MIC at 4 ug/ml by broth microdilution method. To be noted: dose 4 µg/ml. In outline: (§1)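 Broth microdilution per CLSI guidelines, using custom frozen panels. […] Each partner drug was also tested alone. MICs were run in triplicate and the modal value is reported.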

Assay [6] relates to Escherichia coli. As to the kind of experiment: Synergistic antibacterial activity against Escherichia coli DH10B transfected with pBC SK (-) KPC-2 assessed as cefepime MIC at 4 ug/ml by broth microdilution method. Conditions: dose 4 µg/ml.
The test system of assay [7] is Escherichia coli. Nature of the assay: Synergistic antibacterial activity against Escherichia coli DH10B transfected with pBC SK (-) PDC-3 assessed as cefepime MIC at 4 ug/ml by broth microdilution method. To be noted: dose 4 µg/ml. The gist of the method: as §1
In assay [8] the test system is Klebsiella pneumoniae. As to the kind of experiment: Synergistic antibacterial activity against Klebsiella pneumoniae 729/1679 producing KPC-3 assessed as cefepime MIC at 4 ug/ml by broth microdilution method. Conditions: dose 4 µg/ml. The gist of the method:
as §1

Assay [9] has as its system Klebsiella pneumoniae. As to the kind of experiment: Synergistic antibacterial activity against Klebsiella pneumoniae 977/1916 producing KPC-3 assessed as cefepime MIC at 4 ug/ml by broth microdilution method. Conditions: dose 4 µg/ml.
The subject of assay [10] is Klebsiella pneumoniae. As to the kind of experiment: Synergistic antibacterial activity against Klebsiella pneumoniae CAV 1636 producing OXA-181 assessed as cefepime MIC at 4 ug/ml by broth microdilution method. Conditions: dose 4 µg/ml.
For assay [11], the system named is Klebsiella pneumoniae. Nature of the assay: Synergistic antibacterial activity against Klebsiella pneumoniae NY BS producing OXA-232 assessed as cefepime MIC at 4 ug/ml by broth microdilution method. Conditions: dose 4 µg/ml.
For assay [12], the system named is Pseudomonas aeruginosa. As to the kind of experiment: Synergistic antibacterial activity against Pseudomonas aeruginosa 795 assessed as cefepime MIC at 4 ug/ml by broth microdilution method. To be noted: dose 4 µg/ml.
In assay [13] the test system is Pseudomonas aeruginosa. As to the kind of experiment: Synergistic antibacterial activity against Pseudomonas aeruginosa 839 assessed as cefepime MIC at 4 ug/ml by broth microdilution method. To be noted: dose 4 µg/ml.
Assay [14] has as its system Acinetobacter baumannii. As to the kind of experiment: Synergistic antibacterial activity against Acinetobacter baumannii PR319 producing OXA-23/24/40 assessed as cefepime MIC at 4 ug/ml by broth microdilution method. To be noted: dose 4 µg/ml.
For assay [15], the system named is Acinetobacter baumannii. Nature of the assay: Synergistic antibacterial activity against Acinetobacter baumannii PR448 producing OXA-23 assessed as cefepime MIC at 4 ug/ml by broth microdilution method. To be noted: dose 4 µg/ml.
The test system of assay [16] is Escherichia coli. Nature of the assay: Synergistic antibacterial activity against Escherichia coli DH10B assessed as meropenem MIC at 4 ug/ml by broth microdilution method. Conditions: dose 4 µg/ml.
Assay [17] concerns Klebsiella pneumoniae. As to the kind of experiment: Synergistic antibacterial activity against Klebsiella pneumoniae 1084/1957 producing KPC-3 assessed as meropenem MIC at 4 ug/ml by broth microdilution method. To be noted: dose 4 µg/ml. The gist of the method:
as §1

Assay [18] has as its system Klebsiella pneumoniae. As to the kind of experiment: Synergistic antibacterial activity against Klebsiella pneumoniae 972/1910 producing KPC-3 assessed as meropenem MIC at 4 ug/ml by broth microdilution method. Conditions: dose 4 µg/ml.
The subject of assay [19] is Klebsiella pneumoniae. Nature of the assay: Synergistic antibacterial activity against Klebsiella pneumoniae CAV 1543 producing OXA-48 assessed as meropenem MIC at 4 ug/ml by broth microdilution method. Conditions: dose 4 µg/ml.
Assay [20] relates to Klebsiella pneumoniae. Nature of the assay: Synergistic antibacterial activity against Klebsiella pneumoniae jefferson 1775 producing OXA-48 assessed as meropenem MIC at 4 ug/ml by broth microdilution method. Conditions: dose 4 µg/ml.
In assay [21] the test system is Acinetobacter baumannii. Nature of the assay: Synergistic antibacterial activity against Acinetobacter baumannii PR323 producing OXA-24/40 assessed as meropenem MIC at 4 ug/ml by broth microdilution method. To be noted: dose 4 µg/ml.
Assay [22] relates to Acinetobacter baumannii. As to the kind of experiment: Synergistic antibacterial activity against Acinetobacter baumannii PR420 producing OXA-23/24/40 assessed as meropenem MIC at 4 ug/ml by broth microdilution method. To be noted: dose 4 µg/ml.
The test system of assay [23] is Acinetobacter baumannii. Nature of the assay: Synergistic antibacterial activity against Acinetobacter baumannii PR474 producing OXA-23/24/40 assessed as meropenem MIC at 4 ug/ml by broth microdilution method. Conditions: dose 4 µg/ml.
Assay [24] deals with Acinetobacter baumannii. As to the kind of experiment: Synergistic antibacterial activity against ADC deleted Acinetobacter baumannii transfected with pWH1266 OXA-23 assessed as cefepime MIC at 4 ug/ml by broth microdilution method. Conditions: dose 4 µg/ml.

`NC(=O)[C@@H]1CC[C@@H]2CN1C(=O)N2OS(=O)(=O)[O-].[Na+]` [AVIBACTAM SODIUM]: the MIC was > 16 µg/mL against Escherichia coli [1]; > 16 µg/mL in the assay on Escherichia coli [2]; > 16 µg/mL with Pseudomonas aeruginosa [3]; ≤ 0.12 µg/mL in the assay with Escherichia coli [4]; ≤ 0.12 µg/mL with Escherichia coli [5]; ≤ 0.12 µg/mL in the assay with Escherichia coli [6]. The MIC was ≤ 0.12 µg/mL with Escherichia coli [7]; 0.25 µg/mL in the assay with Klebsiella pneumoniae [8]; ≤ 0.12 µg/mL in the assay on Klebsiella pneumoniae [9]; 0.5 µg/mL in the assay on Klebsiella pneumoniae [10]; 0.5 µg/mL in the assay on Klebsiella pneumoniae [11]; > 16 µg/mL in the assay with Pseudomonas aeruginosa [12]. Besides, the MIC in the assay on Pseudomonas aeruginosa [13] is 4 µg/mL; in the assay on Acinetobacter baumannii [14], > 16 µg/mL; in the assay with Acinetobacter baumannii [15] it was 16 µg/mL; with Escherichia coli [16], ≤ 0.12 µg/mL; in the assay with Klebsiella pneumoniae [17], ≤ 0.12 µg/mL; in the assay with Klebsiella pneumoniae [18] it was ≤ 0.12 µg/mL. In addition, the MIC in the assay on Klebsiella pneumoniae [19] is ≤ 0.12 µg/mL; with Klebsiella pneumoniae [20] it was ≤ 0.12 µg/mL; in the assay with Acinetobacter baumannii [21], > 16 µg/mL; with Acinetobacter baumannii [22], > 16 µg/mL; in the assay on Acinetobacter baumannii [23], > 16 µg/mL.

As for `O.O=C(NC1CCNCC1)[C@@H]1CC[C@@H]2CN1C(=O)N2OS(=O)(=O)O` [RELEBACTAM], the MIC is > 16 µg/mL with Escherichia coli [1]; > 16 µg/mL in the assay with Escherichia coli [2]; > 16 µg/mL against Pseudomonas aeruginosa [3]; ≤ 0.12 µg/mL with Escherichia coli [4]; ≤ 0.12 µg/mL in the assay with Escherichia coli [5]; ≤ 0.12 µg/mL in the assay with Escherichia coli [6]. The MIC with Escherichia coli [7] was ≤ 0.12 µg/mL; in the assay with Acinetobacter baumannii [24] it was > 16 µg/mL; with Klebsiella pneumoniae [8], 0.5 µg/mL; in the assay with Klebsiella pneumoniae [9] it was 0.25 µg/mL; in the assay on Klebsiella pneumoniae [10], 4 µg/mL; in the assay with Klebsiella pneumoniae [11] it was 2 µg/mL. Further, the minimum inhibitory concentration (MIC) in the assay with Pseudomonas aeruginosa [12] was > 16 µg/mL; in the assay on Pseudomonas aeruginosa [13] it was 4 µg/mL; with Acinetobacter baumannii [14] it was > 16 µg/mL; with Acinetobacter baumannii [15], 16 µg/mL; in the assay with Escherichia coli [16], ≤ 0.12 µg/mL; with Klebsiella pneumoniae [17], ≤ 0.12 µg/mL. In addition, the MIC is ≤ 0.12 µg/mL in the assay with Klebsiella pneumoniae [18]; 8 µg/mL in the assay with Klebsiella pneumoniae [19]; 2 µg/mL in the assay on Klebsiella pneumoniae [20]; > 16 µg/mL with Acinetobacter baumannii [21]; > 16 µg/mL in the assay on Acinetobacter baumannii [22]; > 16 µg/mL in the assay on Acinetobacter baumannii [23].
